Results filed as inconclusive are left out.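 The calls were made as follows, unless noted: active = growth inhibition above 25% in both replicates, a cutoff set 3 SD above the mean; inconclusive = above 25% in only one replicate; inactive = the rest.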
How the values were obtained:
[1] = OD615 S. cerevisiae growth inhibition, permissive medium, pilot counter-assay, permissive growth control for S. cerevisiae lifespan shortening project (AID 705); conditions: OD615, 24 h, at 10 µM, stronger effect = higher value
Procedure, shortened: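 System: S. cerevisiae with engineered DeaD lifespan system / Measured by: absorbance (optical density) at 615 nm / Read-out: reduction in yeast growth (OD615) / Times: 4 h cell pre-growth, 24 h exposure at 30 °C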

[2] = Restrictive medium S. cerevisiae growth inhibition, OD615, pilot screen of yeast lifespan reduction project, restrictive growth control (AID 706;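 active = growth inhibition above a set limit, 3 SD over mean compound inhibition, in both replicates, cut at about 43% in these data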;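 also: modified DeaD lifespan yeast strain shifted to restrictive glucose medium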); conditions: OD615, 48 h, at 10 µM, stronger effect = higher value
Procedure, shortened: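 System: Engineered S. cerevisiae DeaD strain | Buffer or medium: Glucose-based CSMM-D restrictive medium | Schedule: 4 h pre-incubation, 48 h exposure at 30 °C | Technique: Optical density at 615 nm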

[3] = viability gain of MRP-1-high H69AR cells under doxorubicin, pilot screen, MRP-1 activator project, CellTiter-Glo, duplicate (AID 807;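 active = viability increase at or above a cutoff of the median across tested compounds plus 3 SD, cut at about 8.5% in these data, passing the limit was not always enough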;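 also: compound pretreatment 18-22 h then 72 h combined with doxorubicin; 0% = doxorubicin alone and 100% = vehicle without doxorubicin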); conditions: H69AR viability with doxorubicin, CellTiter-Glo luminescence; at 10 µM; stronger effect = higher value
[4] = growth suppression of beta-catenin knockout HCT116, pilot screen, human colon tumor cells (AID 823;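 active = cell viability at or below a set limit in both duplicate runs, the limit being the all-compound median minus 4 SD, cut at about 23% in these data, passing the limit was not always enough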;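 also: 0% = wells killed by 20 µM Hyamine and 100% = untreated DMSO cell wells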); conditions: CellTiter-Glo, 60 h, at 10 µM, stronger effect = lower value
[5] = growth suppression of PTEN-deleted HCT116, pilot screen, cell-based, HCT116 clonal line, CellTiter-Glo (AID 824;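 active = viability at or below 27.92% in each of two runs, the all-compound median minus 4 SD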;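 also: 0% = 20 µM Hyamine control and 100% = vehicle cell control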); conditions: 60 h, at 10 µM, stronger effect = lower value
[6] = inhibitors of the yeast RAM network, pilot screen, dse1pr::URA3 reporter, 5-FOA selection (AID 869;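 active = inhibition over a set limit, the all-compound mean plus 3 SD, in both replicate runs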;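 also: 0% = DMSO wells with no growth and 100% = 10 µM 1-NA-PP1 with full growth; RAM network block rescues cells from 5-FOA so hits raise OD615 growth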); conditions: S. cerevisiae dse1pr::URA3 5-FOA growth, OD615, 2 d; at 10 µM; stronger effect = higher value; strain carries analog-sensitive mutant Cbk1 kinase
[7] = RAM signaling pathway blockade in yeast – S. cerevisiae, Pdr1DBD-CYC8 efflux-inhibited sensitized strain, primary screen (AID 1298;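 active = RAM network inhibition above 8.4% in each of two replicates, 3 SD over the compound average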;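 also: 0% = DMSO untreated cells without growth and 100% = 10 µM 1-NA-PP1 full growth; higher means more yeast growth rescued from 5-FOA killing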); conditions: S. cerevisiae cbk1-as DSE1-URA3 strain, 5-FOA growth OD615, 2 d; at 50 µM; stronger effect = higher value

CCCC(=O)N1CCN(c2ccc(C(=O)c3ccc(OC)c(Br)c3)cc2F)CC1
inactive: growth inhibition [1] -14.6% | growth inhibition [2] -18.4% | viability increase [3] -1.74% | viability [4] 96.8% | viability [5] 93.7% | inhibition [6] 1.3% | RAM network inhibition [7] 4.76%

O=c1cc(CO)oc(C(Nc2ccccn2)c2ccccc2F)c1O (centres undefined)
inactive: growth inhibition [1] -10.6% | growth inhibition [2] -4.86% | viability increase [3] -5.64% | viability [4] 106% | viability [5] 93.3% | inhibition [6] 0.95% | RAM network inhibition [7] 2.91%

COC(=O)C1=C(C)OC(N)=C(C#N)C1c1ccccc1F (centres undefined)
inactive: growth inhibition [1] -9.68% | growth inhibition [2] -3.74% | viability increase [3] -3.38% | viability [4] 94.9% | viability [5] 98.1% | inhibition [6] -0.37% | RAM network inhibition [7] -0.76%

Cc1cc2nc(-c3cccc(NC(=O)c4ccc(Br)o4)c3C)oc2cc1C
inactive: growth inhibition [1] -0.715% | growth inhibition [2] -9.59% | viability increase [3] 3.53% | viability [4] 87% | viability [5] 84.2% | inhibition [6] 2.33% | RAM network inhibition [7] 2.65%

Cc1ccc(S(=O)(=O)Nc2ccc3nc(N)sc3c2)cc1
inactive: growth inhibition [1] 6.55% | growth inhibition [2] 13.4% | viability increase [3] -4.39% | viability [4] 82.6% | viability [5] 85.5% | inhibition [6] 0.19% | RAM network inhibition [7] 2.92%

COc1cc(Br)cc(-c2nc3c(c(=O)[nH]c(=O)n3Cc3ccccc3)n2C)c1O
inactive: growth inhibition [1] 3.34% | growth inhibition [2] -0.8% | viability increase [3] -1.31% | viability [4] 89.6% | viability [5] 87.6% | inhibition [6] 2.02% | RAM network inhibition [7] 3.23%

Cc1nc2ncnn2c(C)c1Cc1ccc(Cl)cc1F
inactive: growth inhibition [1] -9.96% | growth inhibition [2] -18.8% | viability increase [3] -1.72% | viability [4] 95.7% | viability [5] 92.2% | inhibition [6] 0.26% | RAM network inhibition [7] 6.16%

Cc1ccccc1Cn1c(=O)[nH]c2ccccc21
inactive: growth inhibition [1] -1.87% | growth inhibition [2] 4.58% | viability increase [3] 0.06% | viability [4] 96.5% | viability [5] 88.5% | inhibition [6] 1.9% | RAM network inhibition [7] 4.55%

CCOC(=O)c1c(N)sc(C(=O)N2CCCCCC2)c1C
inactive: growth inhibition [1] -20.4% | growth inhibition [2] -21.8% | viability increase [3] 0.25% | viability [4] 96.7% | viability [5] 91.2% | inhibition [6] -0.305% | RAM network inhibition [7] -0.21%

Cn1c(=O)c2c(nc(NCc3ccccc3)n2Cc2ccc(F)cc2)n(C)c1=O
inactive: growth inhibition [1] -2.42% | growth inhibition [2] -16.9% | viability increase [3] -5.47% | viability [4] 65.9% | viability [5] 54.1% | inhibition [6] 2.54% | RAM network inhibition [7] 3.33%

COCCNC(=O)CN(c1ccc(C)cc1)S(=O)(=O)c1ccc(SC)cc1
inactive: growth inhibition [1] -10.6% | growth inhibition [2] -12.2% | viability increase [3] -0.9% | viability [4] 96.2% | viability [5] 84.2% | inhibition [6] 0.71% | RAM network inhibition [7] 5.17%

CCOC(=O)C1=C(C)NC(C)=C(C(=O)OCC)C1c1nc2ccccc2[nH]1
inactive: growth inhibition [1] -21.8% | growth inhibition [2] -11.2% | viability increase [3] -1.33% | viability [4] 96.2% | viability [5] 96.3% | inhibition [6] 0.96% | RAM network inhibition [7] 1.43%

CCC(=O)c1ccc(OCC(O)CN2C(=O)NC(C)(C)C2=O)cc1 (centres undefined)
inactive: growth inhibition [1] -3.58% | growth inhibition [2] -3.1% | viability increase [3] -0.53% | viability [4] 100% | viability [5] 92.8% | inhibition [6] 1.6% | RAM network inhibition [7] 1.09%

Cc1onc(-c2c(F)cccc2Cl)c1C(=O)OCC(=O)Nc1c(C)n(C)n(-c2ccccc2)c1=O
inactive: growth inhibition [1] -3.96% | growth inhibition [2] -1.53% | viability increase [3] -0.55% | viability [4] 87.4% | viability [5] 90.3% | inhibition [6] 0.92% | RAM network inhibition [7] 1.78%

Cc1nc2ccc(S(=O)(=O)NC(C(=O)NC3CCCC3)C(C)C)cc2s1 (centres undefined)
inactive: growth inhibition [1] -5.81% | growth inhibition [2] -1.42% | viability increase [3] -0.4% | viability [4] 102% | viability [5] 101% | inhibition [6] 1.04% | RAM network inhibition [7] 1.87%

Cc1nn2cc(-c3ccccc3)nc2s1
inactive: growth inhibition [1] -5.37% | growth inhibition [2] -7.45% | viability increase [3] -1.05% | viability [4] 93.3% | viability [5] 91.6% | inhibition [6] 0.575% | RAM network inhibition [7] 4.7%

COc1ccc(-c2cc(C(F)F)n3ncc(C(=O)NCCCN4CCCC4=O)c3n2)cc1
inactive: growth inhibition [1] -3.45% | growth inhibition [2] -7.12% | viability increase [3] -4.32% | viability [4] 78.5% | viability [5] 73.5% | inhibition [6] -0.515% | RAM network inhibition [7] 3.32%

O=C1CC(Nc2ccc(N3CCOCC3)cc2)C(=O)N1c1ccccc1F (centres undefined)
inactive: growth inhibition [1] 1.41% | growth inhibition [2] -5.97% | viability increase [3] -2.99% | viability [4] 110% | viability [5] 105% | inhibition [6] 1.53% | RAM network inhibition [7] 5.38%

CCOC(=O)CSc1nnc(Cc2cc(=O)[nH]c(=O)[nH]2)n1-c1ccc(Cl)cc1
inactive: growth inhibition [1] -16.1% | growth inhibition [2] -1.39% | viability increase [3] 1.33% | viability [4] 101% | viability [5] 100% | inhibition [6] 2.48% | RAM network inhibition [7] 4.03%

CCCC(C(=O)N1CCOCC1)N1C(=O)C2C3C=CC(C3)C2C1=O (centres undefined)
inactive: growth inhibition [1] -8.63% | growth inhibition [2] 3.61% | viability increase [3] 0.84% | viability [4] 99% | viability [5] 99% | inhibition [6] 0.215% | RAM network inhibition [7] -0.83%

O=C(c1cc(-c2cccc(O)c2)on1)N1CCCCC1
inactive: growth inhibition [1] 0.145% | growth inhibition [2] 10.4% | viability increase [3] 0.08% | viability [4] 101% | viability [5] 103% | inhibition [6] -0.46% | RAM network inhibition [7] 4.74%

Cn1cc(SCC(=O)NCC2CCCO2)c2ccccc21 (centres undefined)
inactive: growth inhibition [1] -3.53% | growth inhibition [2] 2.04% | viability increase [3] -2.67% | viability [4] 94.9% | viability [5] 93.2% | inhibition [6] 1.21% | RAM network inhibition [7] 0.31%

CCN(CC)CCNC(=O)c1sc2nc(-c3ccccc3)cn2c1C
inactive: growth inhibition [1] -2.38% | growth inhibition [2] 6.54% | viability increase [3] -1.73% | viability [4] 83.2% | viability [5] 81.4% | inhibition [6] 0.06% | RAM network inhibition [7] 1.57%

NC(=O)c1ccc(N2CCCCC2)c(N2C(=O)CCC2=O)c1
inactive: growth inhibition [1] -4.77% | growth inhibition [2] -17.9% | viability increase [3] -0.03% | viability [4] 102% | viability [5] 94.6% | inhibition [6] 2.69% | RAM network inhibition [7] 2.67%

CCOc1ccc(N(CC(=O)N2CCN(c3ccccc3)CC2)S(=O)(=O)c2c(C)noc2C)cc1
inactive: growth inhibition [1] 1.67% | growth inhibition [2] -1.08% | viability increase [3] -5.76% | viability [4] 76.4% | viability [5] 67.7% | inhibition [6] 1.49% | RAM network inhibition [7] 1.85%

Cc1ccnc(SCCn2c(N(C)Cc3ccccc3)nc3c2c(=O)n(C)c(=O)n3C)n1
inactive: growth inhibition [1] -15.3% | growth inhibition [2] -13% | viability increase [3] -0.84% | viability [4] 93.3% | viability [5] 88.7% | inhibition [6] -0.475% | RAM network inhibition [7] 5.55%

CCC(CO)N=CC1=C(O)C(C(=O)c2ccccc2)CCC1=O (centres undefined)
inactive: growth inhibition [1] -10.4% | growth inhibition [2] -14.8% | viability increase [3] 1.63% | viability [4] 96.5% | viability [5] 105% | inhibition [6] 0.62% | RAM network inhibition [7] 2.38%

O=C(COC(=O)c1ccc(S(=O)(=O)NCc2ccco2)cc1)Nc1ccccc1OC(F)F
inactive: growth inhibition [1] -8.88% | growth inhibition [2] -12.5% | viability increase [3] -2.64% | viability [4] 93.5% | viability [5] 93.7% | inhibition [6] 1.43% | RAM network inhibition [7] 7.18%

O=C(Nc1ccc(Br)cc1F)C1CCCN(S(=O)(=O)c2cnc[nH]2)C1 (centres undefined)
inactive: growth inhibition [1] 2.29% | growth inhibition [2] -10.9% | viability increase [3] 2.99% | viability [4] 92.2% | viability [5] 98% | inhibition [6] 0.905% | RAM network inhibition [7] 5.06%

Cc1ccc(OS(=O)Nc2cccc3nccnc23)cc1 (centres undefined)
inactive: growth inhibition [1] 1.61% | growth inhibition [2] 13.2% | viability increase [3] -4.19% | viability [4] 56.8% | viability [5] 55% | inhibition [6] 1.72% | RAM network inhibition [7] 2.2%

NC(=O)CCc1c[nH]c2ccccc12
inactive: growth inhibition [1] -1.2% | growth inhibition [2] -4.15% | viability increase [3] -3.35% | viability [4] 91% | viability [5] 94.2% | inhibition [6] 2.47% | RAM network inhibition [7] 5.98%

COCCN1Cc2cccc(C(=O)NCc3cccnc3)c2C1=O
inactive: growth inhibition [1] 3.25% | growth inhibition [2] 10.2% | viability increase [3] 0.03% | viability [4] 111% | viability [5] 101% | inhibition [6] 3.75% | RAM network inhibition [7] 0.51%

— PubChem BioAssay
